Data taken from ChEMBL document CHEMBL1629517, “Molecular properties prediction, synthesis and antimicrobial activity of some newer oxadiazole derivatives” (2010).
Converted amounts (≈) assume the structure as drawn.

Assays:
[1] = test system: Escherichia coli; assay: Antibacterial activity against Escherichia coli ATCC 25922 at 100 ug/ml after 24 hrs by disc-diffusion method; type: functional; conditions: ATCC 25922, 24 h, read-out: IZ
[2] = test system: Pseudomonas aeruginosa; assay: Antibacterial activity against Pseudomonas aeruginosa ATCC 27853 at 200 ug/ml after 24 hrs by disc-diffusion method; type: functional; conditions: ATCC 27853, 24 h, read-out: IZ
[3] = test system: Bacillus subtilis; assay: Antibacterial activity against Bacillus subtilis ATCC 6633 after 18 to 24 hrs; type: functional
[4] = test system: Staphylococcus aureus; assay: Antibacterial activity against Staphylococcus aureus ATCC 25923 at 100 ug/ml after 24 hrs by disc-diffusion method; type: functional; conditions: ATCC 25923, 24 h, read-out: IZ
[5] = test system: Bacillus subtilis; assay: Antibacterial activity against Bacillus subtilis ATCC 6633 at 200 ug/ml after 24 hrs by disc-diffusion method; type: functional; conditions: ATCC 6633, 24 h, read-out: IZ
[6] = test system: Bacillus subtilis; assay: Antibacterial activity against Bacillus subtilis ATCC 6633 at 100 ug/ml after 24 hrs by disc-diffusion method; type: functional; conditions: ATCC 6633, 24 h, read-out: IZ
[7] = test system: Staphylococcus aureus; assay: Antibacterial activity against Staphylococcus aureus ATCC 25923 after 18 to 24 hrs; type: functional
[8] = test system: Aspergillus niger; assay: Antifungal activity against Aspergillus niger at 200 ug/ml after 48 hrs by agar diffusion method; type: functional; conditions: read-out: IZ
Summary of the method: (§1)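 Agar well diffusion on Sabouraud agar (peptone 1 g, D-glucose 4 g, agar 2 g per 100 ml water, pH 5.7). Plates were lawned with a saline suspension of spores, excess was decanted, and plates were dried 1 h at 37 °C. Compounds in DMSO went into punched wells, and inhibition zones were measured against controls, with voriconazole as standard.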

[9] = test system: Candida albicans; assay: Antifungal activity against Candida albicans at 200 ug/ml after 48 hrs by agar diffusion method; type: functional; conditions: read-out: IZ; summary of the method: as §1
[10] = test system: Escherichia coli; assay: Antibacterial activity against Escherichia coli ATCC 25922 after 24 hrs by broth dilution technique; type: functional; conditions: ATCC 25922, 24 h
Summary of the method: (§2)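 MIC by broth dilution: nutrient broth containing logarithmic two-fold serial dilutions of compound was inoculated with about 5 × 10⁵ c.f.u. of actively dividing bacteria.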

[11] = test system: Candida albicans; assay: Antifungal activity against Candida albicans at 100 ug/ml after 48 hrs by agar diffusion method; type: functional; conditions: read-out: IZ; summary of the method: as §1
[12] = test system: Pseudomonas aeruginosa; assay: Antibacterial activity against Pseudomonas aeruginosa ATCC 27853 after 24 hrs by broth dilution technique; type: functional; conditions: ATCC 27853, 24 h; summary of the method: as §2
[13] = test system: Staphylococcus aureus; assay: Antibacterial activity against Staphylococcus aureus ATCC 25923 at 200 ug/ml after 24 hrs by disc-diffusion method; type: functional; conditions: ATCC 25923, 24 h, read-out: IZ
[14] = test system: Aspergillus niger; assay: Antifungal activity against Aspergillus niger after 48 hrs; type: functional
[15] = test system: Escherichia coli; assay: Antibacterial activity against Escherichia coli ATCC 25922 at 200 ug/ml after 24 hrs by disc-diffusion method; type: functional; conditions: ATCC 25922, 24 h, read-out: IZ
[16] = test system: Aspergillus niger; assay: Antifungal activity against Aspergillus niger at 100 ug/ml after 3 to 4 days by agar diffusion method; conditions: read-out: IZ
[17] = test system: Pseudomonas aeruginosa; assay: Antibacterial activity against Pseudomonas aeruginosa ATCC 27853 after 18 to 24 hrs; type: functional
[18] = test system: Candida albicans; assay: Antifungal activity against Candida albicans after 48 hrs; type: functional
[19] = test system: Pseudomonas aeruginosa; assay: Antibacterial activity against Pseudomonas aeruginosa ATCC 27853 at 100 ug/ml after 24 hrs by disc-diffusion method; type: functional; conditions: ATCC 27853, 24 h, read-out: IZ
[20] = test system: Escherichia coli; assay: Antibacterial activity against Escherichia coli ATCC 25922 after 18 to 24 hrs; type: functional
[21] = test system: Bacillus subtilis; assay: Antibacterial activity against Bacillus subtilis ATCC 6633 after 24 hrs by broth dilution technique; type: functional; conditions: ATCC 6633, 24 h; summary of the method: as §2
[22] = test system: Staphylococcus aureus; assay: Antibacterial activity against Staphylococcus aureus ATCC 25923 after 24 hrs by broth dilution technique; type: functional; conditions: ATCC 25923, 24 h; summary of the method: as §2

Row | Compound | zone of inhibition at 100 µg/mL [1] [mm] | zone of inhibition at 200 µg/mL [2] [mm] | MBC [3] [µg/mL] | zone of inhibition at 100 µg/mL [4] [mm] | zone of inhibition at 200 µg/mL [5] [mm] | zone of inhibition at 100 µg/mL [6] [mm] | MBC [7] [µg/mL] | zone of inhibition at 200 µg/mL [8] [mm] | zone of inhibition at 200 µg/mL [9] [mm] | MIC [10] [µg/mL] | zone of inhibition at 100 µg/mL [11] [mm] | MIC [12] [µg/mL] | zone of inhibition at 200 µg/mL [13] [mm] | zone of inhibition at 200 µg/mL [15] [mm] | zone of inhibition at 100 µg/mL [16] [mm] | MBC [17] [µg/mL] | zone of inhibition at 100 µg/mL [19] [mm] | MBC [20] [µg/mL] | MIC [21] [µg/mL] | MIC [22] [µg/mL] | other results
1 | COc1cc(/C=C/C(=O)c2ccccc2)ccc1OCc1nnc(-c2ccccc2)o1 | 19 | 25 | 50 (≈ 121 µM) | 16 | 14 | 13 | 50 (≈ 121 µM) | 25 | 18 | 12.5 (≈ 30.3 µM) | 16 | 25 (≈ 60.6 µM) | 18 | 20 | 21 | 50 (≈ 121 µM) | 23 | 25 (≈ 60.6 µM) | 25 (≈ 60.6 µM) | 12.5 (≈ 30.3 µM) | MFC [14]: 25 µg/mL (≈ 60.6 µM); MIC [14]: 12.5 µg/mL (≈ 30.3 µM); MFC [18]: 25 µg/mL (≈ 60.6 µM); MIC [18]: 12.5 µg/mL (≈ 30.3 µM)
2 | COc1cc(/C=C/C(=O)c2ccccc2)ccc1OCc1nnc(-c2ccc(C)cc2)o1 | 19 | 25 | 12.5 (≈ 29.3 µM) | 15 | 14 | 12 | 25 (≈ 58.6 µM) | 22 | 16 | 6 (≈ 14.1 µM) | 15 | 12.5 (≈ 29.3 µM) | 16 | 21 | 20 | 50 (≈ 117 µM) | 23 | 25 (≈ 58.6 µM) | 6 (≈ 14.1 µM) | 6 (≈ 14.1 µM) | MFC [18]: 25 µg/mL (≈ 58.6 µM); MIC [18]: 12.5 µg/mL (≈ 29.3 µM)
3 | COc1ccc(C(=O)/C=C/c2ccc(OCc3nnc(-c4ccc(Cl)cc4)o3)c(OC)c2)cc1 | 17 | 24 | 50 (≈ 105 µM) | 14 | 13 | 12 | 50 (≈ 105 µM) | 21 | 17 | 12.5 (≈ 26.2 µM) | 16 | 12.5 (≈ 26.2 µM) | 15 | 19 | 19 | 100 (≈ 210 µM) | 22 | 100 (≈ 210 µM) | 12.5 (≈ 26.2 µM) | 12.5 (≈ 26.2 µM) | MFC [14]: 50 µg/mL (≈ 105 µM); MIC [14]: 12.5 µg/mL (≈ 26.2 µM)
4 | COc1cc(/C=C/C(=O)c2ccc(O)cc2)ccc1OCc1nnc(-c2ccc(Cl)cc2)o1 | 16 | 23 | 25 (≈ 54 µM) | 13 | 13 | 11 | 100 (≈ 216 µM) | 21 | 17 | 25 (≈ 54 µM) | 14 | 25 (≈ 54 µM) | 15 | 18 | 18 | 100 (≈ 216 µM) | 22 | 50 (≈ 108 µM) | 12.5 (≈ 27 µM) | 25 (≈ 54 µM) | MFC [18]: 25 µg/mL (≈ 54 µM); MIC [18]: 12.5 µg/mL (≈ 27 µM)
5 | COc1cc(/C=C/C(=O)c2ccc(O)cc2)ccc1OCc1nnc(-c2ccc([N+](=O)[O-])cc2)o1 | 15 | 23 | 50 (≈ 106 µM) | 12 | 11 | 10 | 50 (≈ 106 µM) | 19 | 15 | 50 (≈ 106 µM) | 13 | 12.5 (≈ 26.4 µM) | 13 | 17 | 17 | 100 (≈ 211 µM) | 21 | 100 (≈ 211 µM) | 12.5 (≈ 26.4 µM) | 25 (≈ 52.8 µM) | MFC [14]: 100 µg/mL (≈ 211 µM); MIC [14]: 25 µg/mL (≈ 52.8 µM)
6 | COc1cc(/C=C/C(=O)c2ccc(O)cc2)ccc1OCc1nnc(-c2ccc(C)cc2)o1 | 19 | 25 | 25 (≈ 56.5 µM) | 15 | 14 | 12 | 50 (≈ 113 µM) | 23 | 17 | 12.5 (≈ 28.3 µM) | 15 | 25 (≈ 56.5 µM) | 17 | 20 | 20 | 100 (≈ 226 µM) | 23 | 25 (≈ 56.5 µM) | 12.5 (≈ 28.3 µM) | 25 (≈ 56.5 µM) | MFC [18]: 100 µg/mL (≈ 226 µM); MIC [18]: 25 µg/mL (≈ 56.5 µM)
7 | O=C(O)c1cn(C2CC2)c2cc(N3CCNCC3)c(F)cc2c1=O [CIPROFLOXACIN] |  | 33 | 12.5 (≈ 37.7 µM) | 23 | 22 | 21 | 12.5 (≈ 37.7 µM) |  |  | 6 (≈ 18.1 µM) |  | 6 (≈ 18.1 µM) | 24 | 27 |  | 12.5 (≈ 37.7 µM) | 32 | 12.5 (≈ 37.7 µM) | 6 (≈ 18.1 µM) | 6 (≈ 18.1 µM) | 
8 | C[C@@H](c1ncncc1F)[C@](O)(Cn1cncn1)c1ccc(F)cc1F [VORICONAZOLE] |  |  |  |  |  |  |  | 30 | 26 |  | 24 |  |  |  | 28 |  |  |  |  |  | MFC [14]: 12.5 µg/mL (≈ 35.8 µM); MIC [14]: 6 µg/mL (≈ 17.2 µM); MFC [18]: 12.5 µg/mL (≈ 35.8 µM); MIC [18]: 6 µg/mL (≈ 17.2 µM)
